Format in all cases: functional
Assay [1] deals with Streptococcus pneumoniae. The experiment in a line: Antibacterial activity against erythromycin-resistant Streptococcus pneumoniae assessed as percent sensitive isolates by CLSI breakpoint method.
Assay [2] concerns Streptococcus pneumoniae. The experiment in a line: Antibacterial activity against erythromycin-resistant Streptococcus pneumoniae assessed as percent resistant isolates by CLSI breakpoint method.
Assay [3] has as its system Streptococcus pneumoniae. Nature of the assay: Antibacterial activity against erythromycin-resistant Streptococcus pneumoniae assessed as percent resistant isolates by microdilution method. A digest of the protocol: (§1)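 Broth microdilution MICs per CLSI on all 125 erythromycin-resistant pneumococcal isolates, using Mueller-Hinton broth with 2 to 5% lysed horse blood in prepared panels. Example ranges: erythromycin 0.25 to 32 μg/ml, clindamycin 0.25 to 0.5 μg/ml, penicillin 0.03 to 8 μg/ml, telithromycin 0.015 to 32 μg/ml (separate panel). Quality control strain: S. pneumoniae ATCC 49619.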

Assay [4] concerns Streptococcus pneumoniae. The experiment in a line: Antibacterial activity against erythromycin-resistant Streptococcus pneumoniae by microdilution method. In a few lines:
as §1

Assay [5] has as its system Streptococcus pneumoniae. Nature of the assay: Antibacterial activity against inducible macrolide-lincosamide-streptogramin B-resistant Streptococcus pneumoniae isolates by double-disk diffusion method. A digest of the protocol:
(§2)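 Macrolide resistance phenotype assigned by double-disk diffusion with erythromycin (15 μg) and clindamycin (2 μg) disks placed 12 mm apart, edge to edge. After incubation, a flattened clindamycin zone next to the erythromycin disk (D zone) marked inducible resistance. A conserved clindamycin zone marked the M phenotype.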

In assay [6] the test system is Streptococcus pneumoniae. Nature of the assay: Antibacterial activity against macrolide-resistant Streptococcus pneumoniae isolates by double-disk diffusion method. A digest of the protocol:
as §2

Assay [7] deals with Streptococcus pneumoniae. Nature of the assay: Antibacterial activity against constitutive macrolide-lincosamide-streptogramin B-resistant Streptococcus pneumoniae isolates by double-disk diffusion method. In a few lines:
as §2

The test system of assay [8] is Streptococcus pneumoniae. The experiment in a line: Antibacterial activity Streptococcus pneumoniae expressing erm(B) and/or mef genes at 0.25 ug/ml by broth microdilution method. A digest of the protocol:
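Clinical erythromycin-resistant pneumococcal isolates identified by bile solubility and optochin susceptibility. MICs were determined by CLSI broth microdilution in Mueller-Hinton broth with 2 to 5% lysed horse blood, using commercial prepared panels; telithromycin was tested on a separate panel across 0.015 to 32 μg/ml. S. pneumoniae ATCC 49619 served as quality control.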

Assay [9] relates to Streptococcus pneumoniae. The experiment in a line: Antibacterial activity against inducible macrolide-lincosamide-streptogramin B-resistant Streptococcus pneumoniae expressing erm(B) and tet(M) genes assessed as percent resistant isolates by broth microdilution method. A digest of the protocol: as §1

The structures appear in SMILES notation. In brackets after ≈: the same amount, converted by molar mass.

Results on eleven compounds are retold here after ChEMBL document CHEMBL1154403, “Serotypes, Clones, and Mechanisms of Resistance of Erythromycin-Resistant Streptococcus pneumoniae Isolates Collected in Spain” (2007).

As to `CC[C@H]1OC(=O)[C@H](C)[C@@H](O[C@H]2C[C@@](C)(OC)[C@@H](O)[C@H](C)O2)[C@H](C)[C@@H](O[C@@H]2O[C@H](C)C[C@H](N(C)C)[C@H]2O)[C@](C)(O)C[C@@H](C)CN(C)[C@H](C)[C@@H](O)[C@]1(C)O` [AZITHROMYCIN], the Activity entry in assay [1] is recorded as “<=0.5 ug ml-1”. Further, the “CLSI resistance breakpoint (MIC)” value in [2] was “>=2 ug ml-1”. Moreover, in assay [3], the Activity turned out to be 100%. Further, in assay [4], the MIC is more than 4 µg/mL, the MIC50 is more than 4 µg/mL and the MIC90 was more than 4 µg/mL.
`CO/N=C(\C(=O)N[C@@H]1C(=O)N2C(C(=O)O)=C(COC(C)=O)CS[C@H]12)c1csc(N)n1` [CEFOTAXIME]: in [1], the Activity result is given as “<=1 ug ml-1”. Moreover, the “CLSI resistance breakpoint (MIC)” value in assay [2] is “>=4 ug ml-1”. In [3], the Activity is on record as 0.8%. In assay [4], this compound had a minimum inhibitory concentration (MIC) not above 0.06 µg/mL, an MIC50 of 0.25 µg/mL (≈ 0.549 µM) and an MIC90 of 0.5 µg/mL (≈ 1.1 µM).
With `O=C(N[C@H](CO)[C@H](O)c1ccc([N+](=O)[O-])cc1)C(Cl)Cl` [CHLORAMPHENICOL], the Activity result in assay [1] is “<=4 ug ml-1”. Further, the “CLSI resistance breakpoint (MIC)” value in [2] is recorded as “>=8 ug ml-1”. Besides, in assay [3], the Activity is listed as 34.4%. In assay [4], the MIC is more than 8 µg/mL, the MIC50 is 2 µg/mL (≈ 6.19 µM) and the MIC90 is more than 8 µg/mL.
With `CCC[C@@H]1C[C@@H](C(=O)N[C@@H]([C@H]2O[C@H](SC)[C@H](O)[C@@H](O)[C@H]2O)[C@H](C)Cl)N(C)C1` [CLINDAMYCIN], the MIC in assay [5] was more than 0.5 µg/mL; in [6], not above 0.25 µg/mL; in assay [7], more than 0.5 µg/mL; in [4], more than 0.5 µg/mL. Further, the Activity result in assay [1] is “<=0.25 ug ml-1”; in assay [3], 87.2%. In addition, in [2], the “CLSI resistance breakpoint (MIC)” value is recorded as “>=1 ug ml-1”. In addition, in [4], the MIC50 is more than 0.5 µg/mL. This compound also came in with an MIC90 in assay [4] of more than 0.5 µg/mL.
Turning to `CC[C@H]1OC(=O)[C@H](C)[C@@H](O[C@H]2C[C@@](C)(OC)[C@@H](O)[C@H](C)O2)[C@H](C)[C@@H](O[C@@H]2O[C@H](C)C[C@H](N(C)C)[C@H]2O)[C@](C)(O)C[C@@H](C)C(=O)[C@H](C)[C@@H](O)[C@]1(C)O` [ERYTHROMYCIN], the figures for the MIC in assay [5], in [6] and in [7] were not below 4 µg/mL, 2 µg/mL (≈ 2.73 µM) and more than 32 µg/mL, respectively. Moreover, the Activity entry in [1] is recorded as “<=0.25 ug ml-1”; in assay [3], 100%. Besides, in assay [2], the “CLSI resistance breakpoint (MIC)” value is on record as “>=1 ug ml-1”. For the same compound, in assay [4], the MIC50 is more than 32 µg/mL. The MIC90 in assay [4] is more than 32 µg/mL.
Regarding `CO[C@@H]1[C@@H](O[C@@H]2O[C@H](C)[C@@H](O[C@H]3C[C@@](C)(O)[C@@H](OC(=O)CC(C)C)[C@H](C)O3)[C@H](N(C)C)[C@H]2O)[C@@H](CC=O)C[C@@H](C)[C@@H](O)/C=C/C=C/C[C@@H](C)OC(=O)C[C@H]1OC(C)=O` [JOSAMYCIN], the MIC is more than 2 µg/mL in [5], not above 0.5 µg/mL in [6], more than 2 µg/mL in [7] and more than 2 µg/mL in assay [4]. The values for the Activity entry in [1] and in assay [3] were “<=1 ug ml-1” and 87.2%, respectively. In assay [2], the “CLSI resistance breakpoint (MIC)” value is given as “>=4 ug ml-1”. The compound further gave an MIC50 in assay [4] of more than 2 µg/mL. The same compound yielded an MIC90 in [4] of more than 2 µg/mL.
For `C[C@H]1COc2c(N3CCN(C)CC3)c(F)cc3c(=O)c(C(=O)O)cn1c23.C[C@H]1COc2c(N3CCN(C)CC3)c(F)cc3c(=O)c(C(=O)O)cn1c23.O` [LEVOFLOXACIN], the Activity entry in assay [1] was “<=2 ug ml-1”. In addition, in [2], the “CLSI resistance breakpoint (MIC)” value is on record as “>=8 ug ml-1”. Moreover, the Activity in assay [3] stood at 4%. In [4], the MIC was more than 4 µg/mL, the MIC50 was 1 µg/mL and the MIC90 amounted to 1 µg/mL.
For the compound `COc1c(N2C[C@@H]3CCCN[C@@H]3C2)c(F)cc2c(=O)c(C(=O)O)cn(C3CC3)c12` [MOXIFLOXACIN], the Activity in [3] is recorded as 2.4%. In [4], this compound came in with an MIC of more than 1 µg/mL, an MIC50 not above 0.25 µg/mL and an MIC90 not above 0.25 µg/mL.
Regarding `CC[C@H]1OC(=O)[C@H](C)C(=O)[C@H](C)[C@@H](O[C@@H]2O[C@H](C)C[C@H](N(C)C)[C@H]2O)[C@](C)(OC)C[C@@H](C)C(=O)[C@H](C)[C@H]2N(CCCCn3cnc(-c4cccnc4)c3)C(=O)O[C@]12C` [TELITHROMYCIN], the Activity result in assay [1] is “<=1 ug ml-1”; in assay [3], 0%; in [8], 90%. Besides, the “CLSI resistance breakpoint (MIC)” value in assay [2] is recorded as “>=4 ug ml-1”. Moreover, the minimal inhibitory concentration (MIC) in [4] was 0.03 µg/mL (≈ 0.0369 µM). The compound further had an MIC50 in assay [4] of 0.03 µg/mL (≈ 0.0369 µM). The MIC90 in assay [4] stood at 0.25 µg/mL (≈ 0.308 µM).
Turning to `CN(C)[C@@H]1C(O)=C(C(N)=O)C(=O)[C@@]2(O)C(O)=C3C(=O)c4c(O)cccc4[C@@](C)(O)[C@H]3C[C@@H]12` [TETRACYCLINE], the Activity is 90% in assay [9], “<=2 ug ml-1” in assay [1] and 77.6% in assay [3]. Further, in assay [2], the “CLSI resistance breakpoint (MIC)” value is on record as “>=8 ug ml-1”. The compound also had an MIC in assay [4] of more than 4 µg/mL. The MIC50 in assay [4] was more than 4 µg/mL. Further, the MIC90 in assay [4] is more than 4 µg/mL.
Consider `CN[C@H](CC(C)C)C(=O)N[C@H]1C(=O)N[C@@H](CC(N)=O)C(=O)N[C@H]2C(=O)N[C@H]3C(=O)N[C@H](C(=O)N[C@H](C(=O)O)c4cc(O)cc(O)c4-c4cc3ccc4O)[C@H](O)c3ccc(c(Cl)c3)Oc3cc2cc(c3O[C@@H]2O[C@H](CO)[C@@H](O)[C@H](O)[C@H]2O[C@H]2C[C@](C)(N)[C@H](O)[C@H](C)O2)Oc2ccc(cc2Cl)[C@H]1O` [VANCOMYCIN], for which the Activity entry in assay [1] is “<=1 ug ml-1”. In addition, the Activity in [3] amounted to 0%. In assay [4], this compound had an MIC of 1 µg/mL (≈ 0.69 µM), an MIC50 not above 0.25 µg/mL and an MIC90 of 1 µg/mL (≈ 0.69 µM).
